Test results as given in publication PMC8567357 (ACS Omega, 2021).
Read-outs that look alike come from different tables or passages of the source.

Columns and labels:
E. coli (ATCC 25922) = assay: Antibacterial assay; assay type: cell-based; settings: Escherichia coli
Method in brief: (§1)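 Hospital-collected standard isolates were grown fresh on nutrient agar and suspended in nutrient broth to 0.5 McFarland. Test compound was mixed with 2 × 10⁷ CFU/mL in sterile BHI and shaken 60 min at 37 °C. Samples were serially diluted in BHI, plated, and incubated 24 h at 37 °C. Residual CFU were compared with the initial inoculum. IC50 is the mean of two measurements. Ampicillin was the positive reference.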

[1] = DPPH radical scavenging effect; settings: for IC50: read-out: DPPH mean IC50
Method in brief: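 Ethanolic DPPH was mixed with an equal volume of each sample concentration, shaken, and kept 1 h at room temperature in the dark. Residual DPPH absorbance was read at 519 nm against a control without test compound. BHT was the positive control. Scavenging % was calculated from compound and control absorbances. IC50 was taken from the scavenging-versus-concentration plot. Values are means of two determinations ± SD.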

[2] = biological target: purified recombinant human LDHA protein (Homo sapiens, UniProt P00338); assay: Lactate dehydrogenase; assay type: biochemical; settings: for inhibition at 100 µg/mL: read-out: LDHA mean inhibitory % ± SD
[3] = biological target: Pyruvate Dehydrogenase Kinase-1 (PDK-1) (Homo sapiens, UniProt Q15118); assay: Pyruvate dehydrogenase kinase; assay type: biochemical; settings: for inhibition at 100 µg/mL: read-out: PDK-1 mean inhibitory % ± SD
Chain of Pyruvate Dehydrogenase Kinase-1 (PDK-1) (Q15118 29-436): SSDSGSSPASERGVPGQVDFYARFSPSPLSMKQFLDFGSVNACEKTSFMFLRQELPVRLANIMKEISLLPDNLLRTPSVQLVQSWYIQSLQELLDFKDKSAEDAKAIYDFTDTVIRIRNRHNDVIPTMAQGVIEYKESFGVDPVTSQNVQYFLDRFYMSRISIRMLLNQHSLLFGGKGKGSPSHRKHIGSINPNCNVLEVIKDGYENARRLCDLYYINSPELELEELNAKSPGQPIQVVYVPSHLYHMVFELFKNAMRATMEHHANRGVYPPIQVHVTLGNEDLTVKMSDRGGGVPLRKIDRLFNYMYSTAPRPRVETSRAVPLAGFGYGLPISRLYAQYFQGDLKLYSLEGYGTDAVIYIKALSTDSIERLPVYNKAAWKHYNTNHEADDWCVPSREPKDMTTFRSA
Method in brief: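 PDK-1 activity measured by the Kinase-Glo luminescent method. Wells held 10× assay buffer (250 mM Tris–HCl, 50 mM MgCl₂, 5 mM EGTA, 10 mM EDTA, 10 mM DTT), test compound (25–300 μg), and added solutions of PDH E1 (10 μM), ATP (10 μM) and PDK-1 (20 μM) in KCl/K₃PO₄/MgCl₂ buffer. Incubated 30 min at 37 °C, then Kinase-Glo reagent for 10 min at room temperature, and luminescence read. Controls: PBS or 1% DMSO; sodium dichloroacetate 1000 μM as reference. Mean ± SD of two replicates.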

[4] = tested on: Enterococcus faecalis (ATCC 29122); assay: Antibacterial assay; assay type: cell-based; settings: ATCC29122, read-out: Enterococcus faecalis mean IC50 (μM)
Method in brief: as §1

Cytotoxicity assay [5] = assay type: cell-based, human; settings: human, LoVo cells (colorectal cancer cell line)
Method in brief: (§2)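 ATCC-sourced cells were cultured 24 h at 37 °C in 5% CO₂ with test compound (25, 50, 75, 100, 200, 400 μg) diluted in DMEM with 10% FBS. LDH released into the supernatant was measured by end-point ELISA, with OD read at 550 nm. Controls were 0.1% Triton X-100 (positive) and medium alone (negative). Viability is % OD relative to control, at 100 μg final, mean ± SD (n = 2). IC50 was taken from the viability-versus-concentration plot.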

Cytotoxicity assay [6] = assay type: cell-based, human; settings: human, HCT-116 cells (colorectal cancer cell line)
Method in brief: as §2

LoVo cells = assay: Cytotoxicity assay; assay type: cell-based, human; settings: for IC50: Homo sapiens, LoVo
Method in brief: as §2

HCT-116 cells = assay: Cytotoxicity assay; assay type: cell-based, human; settings: for IC50: Homo sapiens
Method in brief: as §2

[7] = ATCC25922, read-out: E. coli mean IC50 (μM)
[8] = ATCC25922, read-out: E. coli mean IC50 (μg/mL) ± SD
[9] = LDHA IC50 (μg/mL) ± SD, mean of two determinations
[10] = PDK1 IC50 (μg/mL) ± SD, mean of two determinations
[11] = read-out: LoVo cells mean IC50 (μM)
[12] = read-out: LoVo cells mean IC50 (μg/mL) ± SD
[13] = HCT-116, read-out: HCT-116 mean IC50 (μM)
[14] = HCT-116, read-out: HCT-116 mean IC50 (μg/mL) ± SD

Molecule | IC50 (E. coli (ATCC 25922); [7]) [µM] | IC50 (E. coli (ATCC 25922); [8]) [µg/mL] | DPPH mean IC50 (μg/mL) ± SD [1] [µg/mL] | IC50 [1] [µM] | inhibition at 100 µg/mL [2] [%] | inhibition at 100 µg/mL [3] [%] | IC50 [4] [µM] | IC50 ([2]; LDHA IC50 (μM)) [µM] | IC50 [2, 9] [µM] | IC50 ([3]; PDK1 IC50 (μM)) [µM] | IC50 [3, 10] [µM] | viability at 24 h, 100 μg/mL (Cytotoxicity assay [5]) [%] | viability at 24 h, 100 μg/mL (Cytotoxicity assay [6]) [%] | IC50 (LoVo cells; [11]) [µM] | IC50 (LoVo cells; [12]) [µg/mL] | IC50 (HCT-116 cells; [13]) [µM] | IC50 (HCT-116 cells; [14]) [µg/mL] | mean % of viable LoVo cells (positive control) (LoVo cells; 0.1% in assay medium) [%] | mean % of viable HCT-116 cell (positive control) (HCT-116 cells; 0.1% in assay medium) [%]
N#Cc1c(N2C(=O)CCC2=O)sc2c1CCC(c1ccccc1)C2 (stereo not drawn) [compound 7, 2-(2,5-Dioxopyrrolidin-1-yl)-6-phenyl-4,5,6,7-tetrahydrobenzo[b]thiophene-3-carbonitrile] | 82.9 | 27.9 ± 2.26 | 222.5 ± 17.68 | 661 | 48.8 ± 5.3 | 35.9 ± 4.1 | 83.5 | 276 | 276 | 428 | 428 | 51.5 ± 2.12 | 47.2 ± 1.06 | 323 | 108 ± 3.54 | 288 | 97 ± 2.83 | – | –
CC1(C)S[C@@H]2[C@H](NC(=O)[C@H](N)c3ccccc3)C(=O)N2[C@H]1C(=O)O [ampicillin, reference compound] | 58 | 20.2 ± 1.77 | – | – | – | – | 36.5 | – | – | – | – | – | – | – | – | – | – | – | –
Triton X-100 [reference compound] | – | – | – | – | – | – | – | – | – | – | – | – | – | – | – | – | – | 0.00 | 0.00
COc1ccc(C=Nc2sc3c(c2C#N)CCCC3)cc1O [compound 11, 2-((3-Hydroxy-4-methoxybenzylidene)amino)-4,5,6,7-tetrahydrobenzo[b]thiophene-3-carbonitrile] | 181 | 56.6 ± 1.98 | 332.5 ± 17.68 | 1060 | 29.6 ± 1.98 | 23.7 ± 2.4 | 126 | – | – | – | – | 63.8 ± 1.77 | 60.5 ± 2.12 | 474 | 148 ± 4.24 | 403 | 126 ± 4.25 | – | –
CN(C)C=Nc1sc2c(c1C#N)CCC(c1ccccc1)C2 (stereo not drawn) [compound 9, N′-(3-Cyano-6-phenyl-4,5,6,7-tetrahydrobenzo[b]thiophen-2-yl)-N,N-dimethyl Formamidine] | 94.9 | 29.4 ± 1.2 | 210.0 ± 28.28 | 679 | 32.6 ± 2.33 | 36.5 ± 2.12 | 111 | – | – | – | – | 71.8 ± 2.55 | 69 ± 1.41 | 642 | 198 ± 4.95 | 524 | 162 ± 4.24 | – | –
Cc1cc(C(C)(C)C)c(O)c(C(C)(C)C)c1 [BHT, butylated hydroxy toluene, reference compound] | – | – | 54.0 ± 5.66 | 245 | – | – | – | – | – | – | – | – | – | – | – | – | – | – | –

Now from value to molecule, other results behind:

IC50 (E. coli (ATCC 25922); [7]) [µM] | IC50 (E. coli (ATCC 25922); [8]) [µg/mL] | DPPH mean IC50 (μg/mL) ± SD [1] [µg/mL] | IC50 [1] [µM] | inhibition at 100 µg/mL [2] [%] | inhibition at 100 µg/mL [3] [%] | IC50 [4] [µM] | IC50 ([2]; LDHA IC50 (μM)) [µM] | IC50 [2, 9] [µM] | IC50 ([3]; PDK1 IC50 (μM)) [µM] | IC50 [3, 10] [µM] | Molecule | viability at 24 h, 100 μg/mL (Cytotoxicity assay [5]) [%] | viability at 24 h, 100 μg/mL (Cytotoxicity assay [6]) [%] | IC50 (LoVo cells; [11]) [µM] | IC50 (LoVo cells; [12]) [µg/mL] | IC50 (HCT-116 cells; [13]) [µM] | IC50 (HCT-116 cells; [14]) [µg/mL] | mean % of viable LoVo cells (positive control) (LoVo cells; 0.1% in assay medium) [%] | mean % of viable HCT-116 cell (positive control) (HCT-116 cells; 0.1% in assay medium) [%]
147 | 26.2 ± 1.06 | 332.5 ± 17.68 | 1870 | 23.1 ± 3.05 | 11.2 ± 3.18 | 119 | – | – | – | – | N#Cc1c(N)sc2c1CCCC2 [1c, 2-amino-4,5,6,7-tetrahydro-benzo[b]thiophene-3-carbonitrile] | – | – | – | – | – | – | – | –
89.4 | 36.8 ± 1.7 | 595.0 ± 21.21 | 1450 | 18.4 ± 1.98 | 18.4 ± 1.98 | 90.6 | – | – | – | – | CCOC(=O)c1c(NC(=O)c2cccs2)sc2c1CCC(c1ccccc1)C2 (stereo not drawn) [3e, Ethyl 6-Phenyl-2-(thiophene-2-carboxamido)-4,5,6,7-tetrahydrobenzo[b] thiophene-3-carboxylate] | – | – | – | – | – | – | – | –
72.4 | 27.1 ± 0.35 | 665.0 ± 21.21 | 1780 | 28.8 ± 2.06 | 21.5 ± 2.4 | 102 | – | – | – | – | CCOC(=O)Nc1sc2c(c1C(=O)OCC)CCC(c1ccccc1)C2 (stereo not drawn) [3a, Ethyl 2-((Ethoxycarbonyl)amino)-6-phenyl-4,5,6,7-tetrahydrobenzo[b]thiophene-3-carboxylate] | – | – | – | – | – | – | – | –
– | – | 110.0 ± 14.14 | 432 | 74.1 ± 2.97 | 87 ± 2.83 | 83.4 | 252 | 252 | 224 | 224 | N#Cc1c(N)sc2c1CCC(c1ccccc1)C2 (stereo not drawn) [compound 1b, 2-amino-6-phenyl-4,5,6,7-tetrahydrobenzo[b]thiophene-3-carbonitrile] | 56.5 ± 0.71 | 53.5 ± 2.12 | – | – | – | – | – | –
82.6 | 24.9 ± 0.99 | 390.5 ± 13.44 | 1300 | 19.2 ± 3.18 | 12.3 ± 1.91 | 146 | – | – | – | – | CCOC(=O)c1c(N)sc2c1CCC(c1ccccc1)C2 (stereo not drawn) [compound 1a, 2-amino-6-phenyl-4,5,6,7-tetrahydrobenzo[b]thiophene-3-carboxylic acid ethyl ester] | – | – | – | – | – | – | – | –
– | – | 130.0 ± 14.14 | 398 | 19.3 ± 0.85 | 51.5 ± 3.54 | 83.5 | 892 | 891 | 302 | 302 | CCOC(=O)Nc1sc2c(c1C#N)CCC(c1ccccc1)C2 (stereo not drawn) [compound 3b, Ethyl (3-Cyano-6-phenyl-4,5,6,7-tetrahydrobenzo[b]thiophen-2-yl)carbamate] | 35.5 ± 2.12 | 28 ± 1.41 | 250 | 81.5 ± 3.54 | 218 | 71 ± 2.83 | – | –
62.8 | 26.9 ± 0.57 | 440.0 ± 28.28 | 1030 | 30.8 ± 1.7 | 41 ± 2.83 | 62.2 | – | – | – | – | CCOC(=O)c1c(NC(=O)CN2CCOCC2)sc2c1CCC(c1ccccc1)C2 (stereo not drawn) [5a, Ethyl 2-(2-Morpholinoacetamido)-6-phenyl-4,5,6,7-tetrahydrobenzo[b]thiophene-3-carboxylate] | – | – | – | – | – | – | – | –
